This note sets out measurements from ChEMBL document CHEMBL4196105, “Discovery of β-Arrestin Biased Ligands of 5-HT7R” (J Med Chem, 2018).

As usually defined, the Ki is a dissociation constant, usually derived from enzyme kinetics or from competition with a known ligand. By AUC(0-t) is commonly meant exposure summed from dosing to a finite time, without extrapolation to infinity. In general, AUC(0-inf) refers to total exposure, with the tail of the curve extrapolated. The term Tmax denotes the time at which the peak concentration occurs. As a reminder, the IC50 is the concentration that inhibits the measured activity by half. As usually defined, the EC50 is the concentration giving half of the maximal effect.

The source made the active and inactive calls. The calls are words filed in the database; no cut-off is given here.

Data set [1] has as its target 5-hydroxytryptamine receptor 4 (Homo sapiens, UniProt Q13639). In words: Displacement of [3H]LSD from human 5-HT4 receptor expressed in HEK cell membranes after 1.5 hrs by microbeta scintillation counting method. The essentials: (§1)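 Radioligand binding performed by the NIMH Psychoactive Drug Screening Program. Crude membranes from cells expressing recombinant receptor, with [3H]LSD, in 50 mM Tris-HCl, 10 mM MgCl2, 1 mM EDTA, pH 7.4. Eleven test concentrations. Incubated 1.5 h at room temperature, protected from light. Filtered onto PEI-soaked GF/B filters, then scintillation counting. IC50 converted to Ki; at least three experiments in triplicate.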
In general terms: Loss of bound radioactivity is the signal in a displacement assay; it reports binding, not function.

The species named for data set [2] is Homo sapiens. As to the kind of experiment: Selectivity index, ratio of Ki for human 5-HT2A receptor to Ki for human 5-HT7 receptor. The procedure, abridged: (§2)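 Selectivity index taken as Ki at the other 5-HT receptor subtype divided by Ki at 5-HT7R, each from [3H]LSD membrane binding run by the NIMH PDSP. Ki values are means of at least three experiments in triplicate.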

Data set [3] is described as follows: AUClast in ICR mouse at 50 mg/kg, po by LC-MS/MS analysis. It counts as ADME, organism-based. Details: dose 50 mg/kg, route oral, time 0 - last. The settings on record: in vivo. The essentials: (§3)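 Male ICR mice, 7~8 weeks, 30 ± 5 g; single dose 5 mg/kg IV (n = 5) or 50 mg/kg oral (n = 4). Plasma protein-precipitated with acetonitrile containing internal standard, then LC-MS/MS. Non-compartmental analysis; AUClast by trapezoidal rule. Mean ± SD.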

A short description of data set [4]: AUC (0 to infinity) in ICR mouse at 50 mg/kg, po by LC-MS/MS analysis. The data set is classed as ADME, organism-based. The conditions noted are these: in vivo. The arrangement: dose 50 mg/kg, time infinity, route oral. The procedure, abridged: as §3
The target in data set [5] is T1, 5-hydroxytryptamine receptor 7 (Homo sapiens, UniProt P34969). In words: Antagonist activity at human 5-HT7 receptor expressed in HEK293 cells assessed as inhibition of Gs protein-mediated cAMP accumulation by luminescence-based assay relative to SB269970. The data set is classed as functional, cell-based. The procedure, abridged:
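HEK293 cells transiently transfected by calcium phosphate with human 5-HT7R and GloSensor-22F cAMP biosensor. After 5-6 h recovery, loaded with GloSensor reagent in HBSS/20 mM HEPES, pH 7.4. Test compounds at 0.01 nM-100 μM final; antagonist mode uses 5-HT stimulation. Luminescence read. Data normalised to 5-HT or SB269970 (100%) and vehicle (0%). Three experiments, at least triplicate.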
(In general: Changes in cAMP serve as a functional read-out for many G protein-coupled receptors.)

Data set [6] deals with Mus musculus. As to the kind of experiment: Toxicity in ICR mouse assessed as mortality at 5 mg/kg, iv. The settings on record: in vivo. It counts as organism-based. The procedure, abridged:
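Observed in male ICR mice (7~8 weeks, 30 ± 5 g; n = 5) during a pharmacokinetic study after a single intravenous dose. Mice were held at 23 ± 3° and about 55% ± 10% humidity with standard feed and tap water. Blood was drawn via carotid artery from 0.08 to 8 h after dosing.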

The species named for data set [7] is Homo sapiens. As to the kind of experiment: Selectivity index, ratio of Ki for human 5-HT2C receptor to Ki for human 5-HT7 receptor. The essentials:
as §2

Data set [8] can be described thus: Tmax in ICR mouse at 5 mg/kg, iv by LC-MS/MS analysis. The data set is classed as ADME, organism-based. The settings on record: in vivo. The procedure, abridged: as §3
In another data set the target is CYP2C19 (Homo sapiens, UniProt P33261). As to the kind of experiment: Inhibition of CYP2C19 in human liver microsomes assessed as remaining activity at 10 uM using S-mephenytoin as substrate preincubated for 5 mins followed by addition of NADPH generating system measured after 15 mins by LC-MS analysis. The data set is classed as ADME. The conditions noted are these: probe S-mephenytoin, read-out: Activity. The procedure, abridged: (§4)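 Human liver microsomes 0.25 mg/ml in 0.1 M phosphate, pH 7.4, with a probe cocktail: phenacetin 50 μM, diclofenac 10 μM, S-mephenytoin 100 μM, dextromethorphan 5 μM, midazolam 2.5 μM. Test compound at 10 μM versus 0 μM control. 5 min at 37 °C, then NADPH-generating system for 15 min. Acetonitrile quench; metabolites measured by LC/MS as % remaining activity.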

Data set [9] relates to Mus musculus. As to the kind of experiment: Toxicity in ICR mouse assessed as mortality at 50 mg/kg, po. The data set is classed as organism-based. The settings on record: in vivo. The procedure, abridged:
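Observed in male ICR mice (7~8 weeks, 30 ± 5 g; n = 4) during a pharmacokinetic study after a single oral dose. Mice were held at 23 ± 3° and about 55% ± 10% humidity with standard feed and tap water. Blood was drawn via carotid artery from 0.25 to 8 h after dosing.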

A short description of data set [10]: Terminal half-life in ICR mouse at 5 mg/kg, iv by LC-MS/MS analysis. It counts as ADME, organism-based. The settings on record: in vivo, read-out: beta t1/2 (converted). The essentials:
as §3

Data set [11] deals with Mus musculus. As to the kind of experiment: Sleep promoting activity in C57B1/6J mouse assessed as decrease in total rapid eye movement sleep time at 30 mg/kg, ip measured over 4 hrs by electroencephalogram method. Details: scale not given: the % may be the effect or the level left. It counts as functional. The essentials: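 Adult male C57Bl/6J mice, 10 weeks old, with parietal EEG screw electrodes implanted under ketamine. EEG and EMG recorded for 8 h from 9 AM, starting one day before dosing as baseline. On test day, 30 mg/kg i.p. at the start of the light phase, with EEG/EMG recorded for 8 h and scored in 2-h bins. n = 6-9 per group; mean ± SEM versus vehicle.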

The next data set has as its target CYP3A4 (Homo sapiens, UniProt P08684). As to the kind of experiment: Inhibition of CYP3A4 in human liver microsomes assessed as remaining activity at 10 uM using midazolam as substrate preincubated for 5 mins followed by addition of NADPH generating system measured after 15 mins by LC-MS analysis. The data set is classed as ADME. The conditions noted are these: probe midazolam, read-out: Activity. The procedure, abridged:
as §4
On the technique in general: Liver microsomes are a subcellular fraction often used to study metabolism.

For data set [12], the target named is T1, 5-hydroxytryptamine receptor 7.
Data set [13] shares this target. In words: Antagonist activity at tTA containing TCS cleavage site-fused 5-HT7 receptor (unknown origin) expressed in tTA-dependent luciferase reporter/TEV-fused beta-arrestin2 expressing HTLA cells assessed as inhibition of 5-HT-induced beta-arrestin2 recruitment after 22 hrs by Tango assay. The data set is classed as functional, cell-based.
Data set [14] is filed under the species Homo sapiens. In words: Selectivity index, ratio of Ki for human 5-HT2B receptor to Ki for human 5-HT7 receptor. The essentials: as §2
Data set [15] addresses T1, 5-hydroxytryptamine receptor 7. The source holds these as a separate data set.
The species named for data set [16] is Homo sapiens. As to the kind of experiment: Selectivity index, ratio of Ki for human 5-HT1D receptor to Ki for human 5-HT7 receptor. The procedure, abridged:
as §2

Data set [17] deals with 5-hydroxytryptamine receptor 6 (Homo sapiens, UniProt P50406). In words: Displacement of [3H]LSD from human 5-HT6 receptor expressed in HEK cell membranes after 1.5 hrs by microbeta scintillation counting method. The essentials: as §1
The nature of data set [18]: AUC (0 to infinity) in ICR mouse at 5 mg/kg, iv by LC-MS/MS analysis. It counts as ADME, organism-based. Details: dose 5 mg/kg, time infinity, route intravenous. The settings on record: in vivo. The procedure, abridged: as §3
For data set [19], the species on record is Homo sapiens. In words: Selectivity index, ratio of Ki for human 5-HT1E receptor to Ki for human 5-HT7 receptor. The procedure, abridged:
as §2

Data set [20] deals with T1, 5-hydroxytryptamine receptor 7. In words: Displacement of [3H]LSD from human 5-HT7 receptor expressed in HEK cell membranes after 1.5 hrs by microbeta scintillation counting method.
The species named for data set [21] is Homo sapiens. In words: Selectivity index, ratio of Ki for human 5-HT1A receptor to Ki for human 5-HT7 receptor. The procedure, abridged: as §2

Sequence of 5-hydroxytryptamine receptor 6 (P50406 whole entry): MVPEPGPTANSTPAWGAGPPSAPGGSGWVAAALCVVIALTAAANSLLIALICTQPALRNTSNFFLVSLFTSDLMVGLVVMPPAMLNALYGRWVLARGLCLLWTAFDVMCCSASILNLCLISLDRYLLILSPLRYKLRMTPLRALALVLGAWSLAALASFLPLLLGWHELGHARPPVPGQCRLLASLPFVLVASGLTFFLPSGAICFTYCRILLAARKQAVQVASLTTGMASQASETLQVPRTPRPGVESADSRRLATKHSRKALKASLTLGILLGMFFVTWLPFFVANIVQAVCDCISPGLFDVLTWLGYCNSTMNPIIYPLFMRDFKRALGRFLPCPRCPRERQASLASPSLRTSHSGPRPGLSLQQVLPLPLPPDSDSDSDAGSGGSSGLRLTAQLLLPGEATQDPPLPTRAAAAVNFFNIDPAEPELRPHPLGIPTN
T1 sequence (P34969 whole entry): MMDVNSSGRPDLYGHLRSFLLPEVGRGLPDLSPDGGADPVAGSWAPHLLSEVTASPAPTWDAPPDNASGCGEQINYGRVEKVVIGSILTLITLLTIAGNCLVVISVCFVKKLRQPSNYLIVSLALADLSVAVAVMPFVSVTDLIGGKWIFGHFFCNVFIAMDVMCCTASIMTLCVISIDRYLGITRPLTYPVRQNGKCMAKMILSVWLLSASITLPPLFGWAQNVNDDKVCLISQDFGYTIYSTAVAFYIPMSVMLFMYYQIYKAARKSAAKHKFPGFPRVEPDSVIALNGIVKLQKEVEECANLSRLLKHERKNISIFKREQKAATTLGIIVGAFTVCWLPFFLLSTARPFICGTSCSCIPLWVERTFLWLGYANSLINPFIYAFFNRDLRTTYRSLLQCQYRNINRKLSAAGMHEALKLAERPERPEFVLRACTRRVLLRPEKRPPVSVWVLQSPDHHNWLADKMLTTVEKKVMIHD
Sequence of 5-hydroxytryptamine receptor 4 (Q13639 whole entry): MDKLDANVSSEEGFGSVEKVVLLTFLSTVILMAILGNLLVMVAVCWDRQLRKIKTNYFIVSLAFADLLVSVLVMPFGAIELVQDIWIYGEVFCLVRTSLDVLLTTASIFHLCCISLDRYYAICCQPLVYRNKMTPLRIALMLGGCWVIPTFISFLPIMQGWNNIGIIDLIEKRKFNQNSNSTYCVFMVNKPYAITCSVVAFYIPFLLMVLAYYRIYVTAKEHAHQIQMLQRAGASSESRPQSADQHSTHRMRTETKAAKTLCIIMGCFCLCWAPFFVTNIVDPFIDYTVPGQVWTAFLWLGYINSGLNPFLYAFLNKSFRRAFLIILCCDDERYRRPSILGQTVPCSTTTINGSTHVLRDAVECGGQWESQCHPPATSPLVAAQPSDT
Sequence of CYP2C19 (P33261 whole entry): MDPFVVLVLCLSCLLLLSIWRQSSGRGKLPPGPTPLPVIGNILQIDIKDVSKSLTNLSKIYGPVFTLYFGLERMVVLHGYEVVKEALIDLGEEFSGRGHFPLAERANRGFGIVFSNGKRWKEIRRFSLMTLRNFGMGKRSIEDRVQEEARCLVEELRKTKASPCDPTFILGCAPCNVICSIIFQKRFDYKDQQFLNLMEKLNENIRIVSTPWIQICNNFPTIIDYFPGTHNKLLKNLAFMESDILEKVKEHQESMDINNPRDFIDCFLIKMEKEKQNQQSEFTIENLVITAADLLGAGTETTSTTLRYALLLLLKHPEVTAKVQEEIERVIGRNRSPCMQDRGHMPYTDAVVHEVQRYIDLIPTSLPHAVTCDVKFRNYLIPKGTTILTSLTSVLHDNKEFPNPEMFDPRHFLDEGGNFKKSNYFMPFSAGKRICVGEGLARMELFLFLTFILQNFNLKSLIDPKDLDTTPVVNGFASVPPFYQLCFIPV
Sequence of CYP3A4 (P08684 whole entry): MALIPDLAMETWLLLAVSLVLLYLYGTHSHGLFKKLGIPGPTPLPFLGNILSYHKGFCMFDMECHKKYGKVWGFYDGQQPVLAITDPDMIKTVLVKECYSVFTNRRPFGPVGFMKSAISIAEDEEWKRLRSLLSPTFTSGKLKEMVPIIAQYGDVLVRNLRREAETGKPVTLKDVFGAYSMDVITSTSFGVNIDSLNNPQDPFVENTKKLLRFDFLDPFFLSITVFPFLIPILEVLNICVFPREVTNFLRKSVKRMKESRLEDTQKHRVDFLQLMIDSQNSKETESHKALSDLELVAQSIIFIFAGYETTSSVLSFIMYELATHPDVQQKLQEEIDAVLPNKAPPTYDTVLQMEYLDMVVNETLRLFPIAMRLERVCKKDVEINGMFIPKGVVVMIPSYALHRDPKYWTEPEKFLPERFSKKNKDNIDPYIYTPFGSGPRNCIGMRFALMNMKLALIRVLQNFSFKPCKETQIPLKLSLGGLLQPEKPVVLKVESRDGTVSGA

With `Clc1ccc(-c2n[nH]c3c2CCNCC3)cc1`, the figures for the Ki in [1] and in [17] were greater than 10000 nM and 248 nM, respectively. Moreover, the Ratio Ki in the data set filed under Homo sapiens [2] is 6.2; in the data set listed under Homo sapiens [7] it was 26.6; in the data set listed under Homo sapiens [14], 3.3; in the data set listed under Homo sapiens [16] it was 70.5; in the data set filed under Homo sapiens [19], 45.5. In data set [3], this molecule gave an AUC(0-t) of 53700 ng·h/mL. Also, the AUC(0-inf) in [4] was 64300 ng·h/mL; in [18] it was 5210 ng·h/mL. In addition, the Imax in [5] was found to be 94.8%. In addition, the Activity result was “Non-Toxic” in the data set with Mus musculus [6], “Non-Toxic” in the data set with Mus musculus [9] and 69.4% in the data set on Mus musculus [11]. In data set [8], the Tmax amounted to 6.6 min. The activity at 0.25 h, 10 µM on CYP2C19 was greater than 100%; on CYP3A4 it was 95.4%. Further, the half-life in data set [10] was 107 min. In data set [12], 7790 nM corresponded to half-maximal inhibition (IC50). In data set [13], the inhibition entry was “inactive”. A half-maximal effect in data set [15] (EC50) was put at 162 nM.
Turning to `Cc1ccc(-c2noc3c2CCNCC3)cc1`, the results for the Ki in data set [1] and in data set [17] were greater than 10000 nM and 492 nM, respectively. Moreover, the Ratio Ki was determined as 8.6 in the data set filed under Homo sapiens [2]; 1.3 in the data set filed under Homo sapiens [7]; 9.4 in the data set listed under Homo sapiens [14]; 9.2 in the data set listed under Homo sapiens [16]; 112 in the data set filed under Homo sapiens [19]. For the same molecule, the Imax in data set [5] came out at 95.8%. This molecule also returned an IC50 in [12] of 844 nM. For the same molecule, in [13], the inhibition entry was “inactive”. For the same molecule, in data set [15], the half-maximal effective concentration (EC50) is 40.8 nM.
`Fc1ccc(-c2n[nH]c3c2CCNCC3)cc1`: the Ki is greater than 10000 nM in [1], 104 nM in [20] and 416 nM in [17]. Moreover, the Ratio Ki in the data set listed under Homo sapiens [2] was determined as 1.7; in the data set listed under Homo sapiens [7], 1.9; in the data set listed under Homo sapiens [14], 0.9; in the data set listed under Homo sapiens [21], 18; in the data set filed under Homo sapiens [16], 6.1; in the data set filed under Homo sapiens [19], 7.6. Also, the Imax in data set [5] was 98.4%. This molecule also displayed a half-inhibitory concentration (IC50) in data set [12] of 6980 nM. Besides, in [13], the inhibition entry was “inactive”. This molecule had an EC50 in data set [15] of 188 nM.
